Data reported in ChEMBL document CHEMBL2062403, “Disulfide prodrugs of albitiazolium (T3/SAR97276): synthesis and biological activities” (J Med Chem, 2012).

How the values were obtained:
[1] = test system: Plasmodium vinckei petteri; assay: Antimalarial activity against Plasmodium vinckei petteri 279BY infected in po dosed Swiss mouse assessed as reduction in parasitemia administered QD for 4 days measured on day 5; assay type: functional
Procedure, shortened: (§1)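 P. vinckei-infected mice, 4-day suppressive test, dosing once daily for 4 days by ip or oral route; vehicle DMSO for both routes except some compounds given in 0.9% NaCl (ip) or water (po); ED50 = dose inhibiting in vivo parasite growth by 50%.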

[2] = test system: Plasmodium vinckei petteri; assay: Antimalarial activity against Plasmodium vinckei petteri 279BY infected in ip dosed Swiss mouse assessed as reduction in parasitemia administered QD for 4 days measured on day 5; assay type: functional; procedure, shortened: as §1
[3] = test system: Plasmodium falciparum; assay: Antiplasmodial activity against Plasmodium falciparum assessed as inhibition of [3H]hypoxanthine incorporation after 48 hrs; assay type: functional, organism-based
Procedure, shortened: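 P. falciparum Nigerian strain blood stages, modified Desjardins microtiter test; drug contact one parasite cycle (48 h); growth read as [³H]hypoxanthine incorporation into nucleic acids; IC50 = concentration giving 50% growth inhibition.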

[4] = test system: Plasmodium vinckei petteri; assay: Ratio of ED50 for Plasmodium vinckei petteri 279BY infected in […] dosed Swiss mouse; assay type: functional
[5] = test system: Mus musculus; assay: Prodrug conversion in ip dosed Swiss mouse assessed as albitiazolium bromide formation administered QD for 4 days; assay type: ADME, organism-based; details: in vivo, 96 h
[6] = Aqueous solubility of the compound; assay type: physicochemical; details: water
[7] = test system: Mus musculus; assay: Prodrug conversion in po dosed Swiss mouse assessed as albitiazolium bromide formation administered QD for 4 days; assay type: ADME, organism-based; details: in vivo, 96 h

IC50 [3] | Drug metabolism [5] | solubility [6] | Drug metabolism [7] | Compound | ED50 [1] | ED50 [2] | Ratio ED50 [4]
130 nM | Active | 27 mg/mL |  | C/C1=C(\CCOC(=O)[C@@H](N)CCCCN)SS/C(CCOC(=O)[C@@H](N)CCCCN)=C(/C)N(C=O)CCCCCCCCCCCCN1C=O.Cl.Cl | 50 mg/kg | 0.9 mg/kg | 1.8
6 nM | Active |  | Active | CSS/C(CCO)=C(/C)N(C=O)CCCCCCCCCCCCN(C=O)/C(C)=C(/CCO)SSC | 15 mg/kg | 0.4 mg/kg | 2.7
24 nM | Active |  |  | CC(=O)OCC/C1=C(\C)N(C=O)CCCCCCCCCCCCN(C=O)/C(C)=C(/CCOC(C)=O)SS1 | 7.3 mg/kg | 1 mg/kg | 13.7
6.65 nM |  |  |  | Cc1c(CCOP(=O)(O)O)sc[n+]1CCCCCCCCCCCC[n+]1csc(CCOP(=O)(O)O)c1C | 34 mg/kg | 0.34 mg/kg | 1
590 nM | Active |  |  | C/C1=C(\CCOC(=O)[C@@H](N)C(C)C)SS/C(CCOC(=O)[C@@H](N)C(C)C)=C(/C)N(C=O)CCCCCCCCCCCCN1C=O.Cl | 37 mg/kg | 1 mg/kg | 4.1
5700 nM | Active |  |  | CCSS/C(CCOP(=O)([O-])[O-])=C(/C)N(C=O)CCCCCCCCCCCCN(C=O)/C(C)=C(/CCOP(=O)([O-])[O-])SSCC.[Li+].[Li+].[Li+].[Li+] | 60 mg/kg | 1.1 mg/kg | 1.8
65 nM | Active |  |  | C/C1=C(\CCO)SS/C(CCO)=C(/C)N(C=O)CCCCCCCCCCCCN1C=O | 22 mg/kg | 0.9 mg/kg | 
 |  |  |  | Cc1c(CCO)sc[n+]1CCCCCCCCCCCC[n+]1csc(CCO)c1C.[Br-].[Br-] [ALBITIAZOLIUM BROMIDE] | 13 mg/kg | 0.2 mg/kg | 1.5
4400 nM | Active |  |  | C/C(=C(\CCOP(=O)([O-])[O-])SSCc1ccccc1)N(C=O)CCCCCCCCCCCCN(C=O)/C(C)=C(/CCOP(=O)([O-])[O-])SSCc1ccccc1.[Li+].[Li+].[Li+].[Li+] | > 90 mg/kg | 3 mg/kg | 
14.4 nM | Active |  |  | C/C(=C(\CCO)SSCc1ccccc1)N(C=O)CCCCCCCCCCCCN(C=O)/C(C)=C(/CCO)SSCc1ccccc1 | 80 mg/kg | 1.3 mg/kg | 1.6
120 nM | Active | 27 mg/mL |  | CSS/C(CCOC(=O)[C@@H](N)CCCCN)=C(/C)N(C=O)CCCCCCCCCCCCN(C=O)/C(C)=C(/CCOC(=O)[C@@H](N)CCCCN)SSC.Cl.Cl | 44 mg/kg | 1 mg/kg | 2.3
 |  |  |  | CCN(CC)CCCC(C)Nc1ccnc2cc(Cl)ccc12 (centres undefined) [CHLOROQUINE] | 3.4 mg/kg | 1.1 mg/kg | 
61.7 nM |  |  |  | CCOP(=O)(OCC)OCC/C(SSCC)=C(\C)N(C=O)CCCCCCCCCCCCN(C=O)/C(C)=C(/CCOP(=O)(OCC)OCC)SSCC | > 90 mg/kg | > 1 mg/kg | 
1.3 nM | Active |  |  | CCCSS/C(CCO)=C(/C)N(C=O)CCCCCCCCCCCCN(C=O)/C(C)=C(/CCO)SSCCC | > 54 mg/kg | 0.5 mg/kg | 
5.4 nM | Active |  |  | CCSS/C(CCO)=C(/C)N(C=O)CCCCCCCCCCCCN(C=O)/C(C)=C(/CCO)SSCC | 44 mg/kg | 1.1 mg/kg | 2.5
160 nM | Active |  |  | CSS/C(CCOC(=O)[C@@H](N)C(C)C)=C(/C)N(C=O)CCCCCCCCCCCCN(C=O)/C(C)=C(/CCOC(=O)[C@@H](N)C(C)C)SSC.Cl | 58 mg/kg | 1 mg/kg | 1.7

Compound | IC50 [3] | Drug metabolism [5] | solubility [6] | Drug metabolism [7] | ED50 [1] | ED50 [2] | Ratio ED50 [4]
CCSS/C(CCOP1(=O)OCc2ccccc2O1)=C(/C)N(C=O)CCCCCCCCCCCCN(C=O)/C(C)=C(/CCOP1(=O)OCc2ccccc2O1)SSCC (centres undefined) | 520 nM | Active |  |  | > 90 mg/kg | 5 mg/kg | 
C/C(=C(\CCOP1(=O)OCc2ccccc2O1)SSCc1ccccc1)N(C=O)CCCCCCCCCCCCN(C=O)/C(C)=C(/CCOP1(=O)OCc2ccccc2O1)SSCc1ccccc1 (centres undefined) | 865 nM |  |  |  | > 90 mg/kg | > 5 mg/kg | 
